In PubChem BioAssay AID493097 (Broad Institute, 2011) one finds activity change, negative = inhibition and AC50 data, which are given here for 12 molecules.

Each structure is given as a SMILES string. Active and inactive are the calls of the source.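 The calls were made as follows: active = falling signal with a fitted half-maximal concentration at most ten times the top valid dose; inconclusive = flat fit with 30 to 70 percent inhibition, or a poor fit; inactive = the rest.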

Test system in one assay: not listed separately
Nature of the assay: constitutive quorum sensing luminescence reduction – strain BB721, dry powder, set 4, counter-screen for LuxS inhibitor project, dose response (AID 493097). The conditions noted are these: Vibrio harveyi BB721 constitutive QS, luminescence, 9 h; at 16 µM (top of the series). Summed up:
(§1)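 Incubation: 9 h exposure, 30 °C / System: V. harveyi BB721, constitutive-on quorum sensing / Amount: bacteria seeded at starting optical density OD600 0.0005 / Medium: AB (autoinducer bioassay) growth medium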
As to `Cn1cnc(S(=O)(=O)Nc2ccccc2Cl)c1`, the activity change, negative = inhibition was 12.3% (inactive).

Consider `CN(C)C(=O)c1ccccc1NS(=O)(=O)c1cn(C)cn1`, for which the activity change, negative = inhibition was 8.65% (inactive).

In the case of `Cc1ccccc1NS(=O)(=O)c1cn(C)cn1`, the activity change, negative = inhibition is 5.69% (inactive).

With `Cn1cnc(S(=O)(=O)Nc2ccccc2F)c1`, the activity change, negative = inhibition was 6.38% (inactive).

For the molecule `CC(=O)Nc1ccccc1NS(=O)(=O)c1cn(C)cn1`, the activity change, negative = inhibition was 6.64% (inactive).

For the molecule `CCc1ccc(-c2ccc(C(=O)O)n2C)cc1`, the activity change, negative = inhibition was -7.36% (inactive).

As for `COc1ccccc1NS(=O)(=O)c1cn(C)cn1`, the activity change, negative = inhibition is -0.736% (inactive).

The subject of the next assay is Vibrio harveyi BB721 constitutive QS, luminescence, 9 h. The description is as above.
Details: not given
In outline:
as §1
For `O=S(=O)(Nc1ccccn1)c1ccc(Oc2ccccc2)cc1`, the AC50 is 15.5 µM.

With `C=Cn1c(C(=O)O)ccc1-c1ccc(CC)cc1`, the AC50 was 13.1 µM.

Regarding `O=S(=O)(Nc1cccnc1)c1ccc(Oc2ccccc2)cc1`, the AC50 was 0.775 µM.

Consider `O=C1C=C/C(=C/Br)O1`, for which the AC50 was 3.92 µM.

On to `Cn1cnc(S(=O)(=O)Nc2ccc(OC(F)(F)F)cc2)c1`, for which the AC50 is 14.1 µM.
